{
  "source": "ChEMBL document CHEMBL1157729",
  "about": "“Structure-activity relationship and mechanism of action studies of manzamine analogues for the control of neuroinflammation and cerebral infections” (J Med Chem, 2010)",
  "key": {"[1]": {"tested_on": "HeLa", "assay": "Cell cycle arrest in human HeLa cells assessed as increase in G0/G1 phase accumulation at 10 uM after 24 hrs by FACS analysis", "type": "functional"}, "[2]": {"tested_on": "Plasmodium berghei", "assay": "Antiplasmodial activity against Plasmodium berghei NK65 infected in Swiss Webster mice (Mus musculus) assessed as average parasitaemia at 200 mg/kg, perorally administered 1 day after infection measured after 14 days post infection", "type": "functional", "conditions": "Plasmodium berghei, NK65, route oral", "outline": "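Male Swiss Webster mice (18-20 g), at least 5 per group, were inoculated ip with 2×10^7 P. berghei NK-65-parasitized red cells from a donor mouse and given a single oral dose (100 μl). Stock was made in SSV or 0.1 M HCl and diluted in SSV or 0.01 M HCl. Parasitemia was read from Giemsa-stained tail blood smears from day 5 to day 28. Cure meant no parasitemia through day 28.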"}, "[3]": {"tested_on": "Mycobacterium tuberculosis", "assay": "Antimycobacterial activity against Mycobacterium tuberculosis", "type": "functional"}, "[4]": {"tested_on": "HeLa", "assay": "Cytotoxicity against human HeLa cells after 48 hrs by trypan blue exclusion assay", "type": "functional"}, "[5]": {"tested_on": "Plasmodium berghei", "assay": "Antiplasmodial activity against Plasmodium berghei NK65 infected in Swiss Webster mice (Mus musculus) assessed as average parasitaemia at 3.3 mg/kg, perorally administered 1 day after infection for 3 days measured after 21 days post infection", "type": "functional", "conditions": "route oral", "outline": "(§1)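 Male Swiss Webster mice (18-20 g, ≥5/group) inoculated i.p. with 2×10^7 P. berghei NK-65 parasitized RBC; oral dosing (100 μl, SSV or dilute HCl vehicle) once daily for 3 days from day 1; Giemsa-stained tail blood smears days 5–28; inhibition is % decrease versus untreated controls on day 5.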"}, "[6]": {"tested_on": "HeLa", "assay": "Cell cycle arrest in human HeLa cells assessed as increase in S phase accumulation at 10 uM after 24 hrs by FACS analysis", "type": "functional"}, "[7]": {"tested_on": "MDCK", "assay": "Apparent permeability across apical to basolateral side of MDCK cells expressing MDR", "type": "ADME, cell-based, Canis lupus familiaris", "conditions": "dog", "outline": "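MDR-MDCK cells (passage 12-40) seeded at 75,000 cells/cm2 and grown 8 days on Transwell inserts to a monolayer. Bidirectional transport over 2 h in HBSS pH 7.4 with test substance at 50 μM and caffeine (5 μM) as standard. Donor and receiver samples quantified by LC-MS. Cumulative amount transported plotted against time to derive apparent permeability.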"}, "[8]": {"tested_on": "Plasmodium berghei", "assay": "Antiplasmodial activity against Plasmodium berghei NK65 infected in Swiss Webster mice (Mus musculus) assessed as parasitaemia cure at 10 mg/kg, perorally administered 1 day after infection for 3 days measured after 28 days post infection", "type": "functional", "conditions": "route oral", "outline": "(§2)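 Male Swiss Webster mice (18-20 g), at least 5 per group, inoculated i.p. with 2×10^7 P. berghei NK-65-parasitized red cells from a donor mouse. Oral dosing (100 μl, in SSV or 0.01 M HCl dilutions) from day one post-infection on a 3-day schedule (modified Peters test). Giemsa-stained tail-blood smears read from day 5 to day 28. Cure means no parasitemia through day 28.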"}, "[9]": {"tested_on": "Plasmodium berghei", "assay": "Antiplasmodial activity against Plasmodium berghei NK65 infected in Swiss Webster mice (Mus musculus) assessed as survivability at 5 mg/kg, perorally administered 1 day after infection for 3 days measured after 28 days post infection", "type": "functional", "conditions": "route oral"}, "[10]": {"tested_on": "Plasmodium berghei", "assay": "Antiplasmodial activity against Plasmodium berghei NK65 infected in Swiss Webster mice (Mus musculus) assessed as inhibition of parasitaemia at 5 mg/kg, perorally administered 1 day after infection for 3 days measured after 5 days post infection", "type": "functional", "conditions": "route oral"}, "[11]": {"tested_on": "HeLa", "assay": "Cell cycle arrest in human HeLa cells assessed as decrease in G2/M phase accumulation at 10 uM after 24 hrs by FACS analysis", "type": "functional", "parameters": "scale not given: the % may be the effect or the level left"}, "[12]": {"tested_on": "Plasmodium berghei", "assay": "Antiplasmodial activity against Plasmodium berghei NK65 infected in Swiss Webster mice (Mus musculus) assessed as survivability at 3.3 mg/kg, perorally administered 1 day after infection for 3 days measured after 28 days post infection", "type": "functional", "conditions": "route oral", "outline": "as §2"}, "[13]": {"tested_on": "Plasmodium berghei", "assay": "Antiplasmodial activity against Plasmodium berghei NK65 infected in Swiss Webster mice (Mus musculus) assessed as average parasitaemia at 100 mg/kg, perorally administered 1 day after infection measured after 5 days post infection", "type": "functional", "conditions": "route oral", "outline": "(§3)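 Male Swiss Webster mice (18-20 g, ≥5/group) inoculated i.p. with 2×10^7 P. berghei NK-65 parasitized RBC, given a single oral dose (100 μl, SSV or dilute HCl vehicle); parasitemia by Giemsa-stained tail blood smears days 5–28; activity as % decrease versus untreated controls on day 5.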"}, "[14]": {"tested_on": "Mus musculus", "assay": "Toxicity in Plasmodium berghei NK65 infected Swiss Webster mice (Mus musculus) at 10 mg/kg, intraperitoneally for 3 days administered 1 day after infection measured after 5 days post infection", "type": "organism-based", "parameters": "dose 10 mg/kg, route intraperitoneal", "conditions": "in vivo, ip, 120 h"}, "[15]": {"tested_on": "Plasmodium yoelii", "assay": "Antiplasmodial activity against Plasmodium yoelii infected in perorally dosed mice (Mus musculus)", "type": "functional", "conditions": "po"}, "[16]": {"tested_on": "HeLa", "assay": "Cell cycle arrest in human HeLa cells assessed as increase in G0/G1 phase accumulation at 3 uM after 24 hrs by FACS analysis", "type": "functional"}, "[17]": {"tested_on": "Plasmodium berghei", "assay": "Antiplasmodial activity against Plasmodium berghei NK65 infected in Swiss Webster mice (Mus musculus) assessed as average parasitaemia at 3.3 mg/kg, perorally administered 1 day after infection for 3 days measured after 28 days post infection", "type": "functional", "conditions": "route oral", "outline": "as §1"}, "[18]": {"tested_on": "Plasmodium berghei", "assay": "Antiplasmodial activity against Plasmodium berghei NK65 infected in Swiss Webster mice (Mus musculus) assessed as average parasitaemia at 3.3 mg/kg, perorally administered 1 day after infection for 3 days measured after 7 days post infection", "type": "functional", "conditions": "route oral", "outline": "as §1"}, "[19]": {"tested_on": "HeLa", "assay": "Cell cycle arrest in human HeLa cells assessed as increase in S phase accumulation at 5 uM after 24 hrs by FACS analysis", "type": "functional"}, "[20]": {"tested_on": "Plasmodium berghei", "assay": "Antiplasmodial activity against Plasmodium berghei NK65 infected in Swiss Webster mice (Mus musculus) assessed as average parasitaemia at 50 mg/kg, perorally administered as single dose measured after 5 days of inoculation", "type": "functional", "conditions": "NK65, 120 h, route oral", "outline": "as §3"}, "[21]": {"tested_on": "Plasmodium berghei", "assay": "Antiplasmodial activity against Plasmodium berghei NK65 infected in Swiss Webster mice (Mus musculus) assessed as parasitaemia cure at 50 mg/kg, perorally administered 1 day after infection measured after 28 days post infection", "type": "functional", "conditions": "route oral", "outline": "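P. berghei NK-65 infection in male Swiss Webster mice (18-20 g; 2×10^7 parasitized erythrocytes i.p.; ≥5 per group). A single oral dose of 100 μl, diluted in SSV or 0.01 M HCl, then observation for toxicity signs and body weight. Parasitemia read from Giemsa-stained tail smears from day 5 through day 28. Mice free of parasitemia through day 28 counted as cured.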"}, "[22]": {"tested_on": "HeLa", "assay": "Cell cycle arrest in human HeLa cells assessed as increase in S phase accumulation at 20 uM after 24 hrs by FACS analysis", "type": "functional"}, "[23]": {"tested_on": "Plasmodium berghei", "assay": "Antiplasmodial activity against Plasmodium berghei NK65 infected in Swiss Webster mice (Mus musculus) assessed as parasitaemia cure at 1.1 mg/kg, perorally administered 1 day after infection for 3 days measured after 28 days post infection", "type": "functional", "conditions": "route oral", "outline": "as §2"}, "[24]": {"tested_on": "HeLa", "assay": "Cell cycle arrest in human HeLa cells assessed as decrease in G2/M phase accumulation at 5 uM after 24 hrs by FACS analysis", "type": "functional", "parameters": "scale not given: the % may be the effect or the level left"}, "[25]": {"species": "Mus musculus", "assay": "Toxicity in Plasmodium berghei NK65 infected Swiss Webster mice (Mus musculus) assessed as weight loss after 5 days post infection", "type": "organism-based", "conditions": "in vivo, 120 h"}, "[26]": {"tested_on": "Plasmodium berghei", "assay": "Antiplasmodial activity against Plasmodium berghei NK65 infected in Swiss Webster mice (Mus musculus) assessed as survivability at 10 mg/kg, perorally administered 1 day after infection for 3 days measured after 28 days post infection", "type": "functional", "conditions": "route oral"}},
  "data": [
    {"smiles": "O[C@]12C=C(c3nccc4c3[nH]c3ccccc34)[C@@H]3CCN(CCCC/C=C\\CC1)C[C@@]31C[C@@H]3/C=C\\CCCCN3[C@H]12", "note": "[MANZAMINE A]", "values": [
      {"measurement": "Activity", "setting": "[1]", "result": 59.1, "unit": "%"},
      {"measurement": "inhibition in vivo at 200 mg/kg", "setting": "[2]", "result": 0, "unit": "%"},
      {"measurement": "MIC", "setting": "[3]", "result": 1.56, "unit": "µg/mL"},
      {"measurement": "Activity", "setting": "[4]", "result": 2, "unit": "µg/mL"},
      {"measurement": "inhibition in vivo at 3.3 mg/kg", "setting": "[5]", "result": 21.6, "unit": "%"},
      {"measurement": "Activity", "setting": "[6]", "result": 59.1, "unit": "%"},
      {"measurement": "Papp", "setting": "[7]", "result": 0.87, "unit": "×10⁻⁶ cm/s"},
      {"measurement": "inhibition in vivo at 10 mg/kg", "setting": "[8]", "result": 75, "unit": "%"},
      {"measurement": "inhibition in vivo at 5 mg/kg", "setting": "[9]", "result": 100, "unit": "%"},
      {"measurement": "inhibition in vivo at 5 mg/kg", "setting": "[10]", "result": 88, "unit": "%"},
      {"measurement": "Activity", "setting": "[11]", "result": 13.6, "unit": "%"},
      {"measurement": "inhibition in vivo at 3.3 mg/kg", "setting": "[12]", "result": 100, "unit": "%"},
      {"measurement": "inhibition in vivo at 100 mg/kg", "setting": "[13]", "result": 0, "unit": "%"},
      {"measurement": "Activity", "setting": "[14]", "result": "Toxic"},
      {"measurement": "ED50", "setting": "[15]", "result": 0.57, "unit": "mg/kg"},
      {"measurement": "ED90", "setting": "[15]", "result": 1.7, "unit": "mg/kg"},
      {"measurement": "Activity", "setting": "[16]", "result": 56.2, "unit": "%"},
      {"measurement": "inhibition in vivo at 3.3 mg/kg", "setting": "[17]", "result": 53.9, "unit": "%"},
      {"measurement": "inhibition in vivo at 3.3 mg/kg", "setting": "[18]", "result": 2.8, "unit": "%"},
      {"measurement": "Activity", "setting": "[19]", "result": 56.3, "unit": "%"},
      {"measurement": "inhibition in vivo at 50 mg/kg", "setting": "[20]", "result": 0, "unit": "%"},
      {"measurement": "inhibition in vivo at 50 mg/kg", "setting": "[21]", "result": 60, "unit": "%"},
      {"measurement": "Activity", "setting": "[22]", "result": 67.2, "unit": "%"},
      {"measurement": "inhibition in vivo at 1.1 mg/kg", "setting": "[23]", "result": 0, "unit": "%"},
      {"measurement": "Activity", "setting": "[24]", "result": 14.3, "unit": "%"},
      {"measurement": "Activity", "setting": "[25]", "result": "Non-toxic"},
      {"measurement": "inhibition in vivo at 10 mg/kg", "setting": "[26]", "result": 100, "unit": "%"}
    ]}
  ]
}
